Results on 59 compounds are retold here after ChEMBL document CHEMBL1212900, “Falcipain inhibitors: optimization studies of the 2-pyrimidinecarbonitrile lead series” (J Med Chem, 2010).

A value given as a limit tells only on which side of the number the result lay.

Test [1] can be described thus: Inhibition of Plasmodium falciparum falcipain-2 expressed in Escherichia coli. In short, it runs like this: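 Recombinant E. coli-expressed, refolded enzyme at 0.25 nM in 100 mM sodium acetate pH 5.5, 500 μM CHAPS, 10 mM DTT, DMSO ≤1%. Substrate H-D-Val-Leu-Arg-AFC at 30 μM final. Inhibitor dilutions mixed with substrate, enzyme added last; fluorescence followed 1 h at room temperature. IC50 from percent activity versus concentration.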

A short description of test [2]: Inhibition of Plasmodium falciparum falcipain-3 expressed in Escherichia coli. In short, it runs like this:
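Refolded recombinant enzyme from E. coli, 2 nM, in 100 mM sodium acetate pH 5.5 with 500 μM CHAPS and 10 mM DTT, DMSO up to 1%. H-D-Val-Leu-Arg-AFC at 150 μM final. Reaction started by enzyme addition; fluorescence monitored 1 h at room temperature. IC50 derived from percent activity plotted against inhibitor concentration.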

For the next test, the system named is Plasmodium falciparum. The test is described as follows: Antiplasmodial activity against Plasmodium falciparum W2 after 48 hrs. It counts as functional, organism-based. The settings on record: W2, 48 h. In short, it runs like this: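 W2 P. falciparum grown in human erythrocytes, 2% hematocrit, RPMI with 10% human serum or 0.5% AlbuMAX II; sorbitol-synchronized. Serial dilutions from DMSO stocks added at ring stage for 48 h, medium and drug renewed at 24 h. Cells fixed in 1% formaldehyde, stained with YOYO-1, parasitemia counted by flow cytometry; IC50 from percent parasitemia versus untreated controls.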

Turning to `CCCC(C)CN(NC(=O)c1ccc(CN2CCN(C)CC2)cc1)c1nc(C#N)ncc1Br` (stereo not drawn), the IC50 (as a rule, the concentration needed to halve the response being measured) in test [1] is 2 nM; in test [2] it was 52 nM; in the test on Plasmodium falciparum it was 272 nM.

As for `CC(C)CCN(NC(=O)c1ccc(CN2CCN(C)CC2)cc1)c1nc(C#N)ncc1Br`, the IC50 was 4 nM in test [1], 68 nM in test [2] and 262 nM in the test on Plasmodium falciparum.

For `CN1CCN(Cc2ccc(C(=O)NN(c3nc(C#N)ncc3Br)C3CCC3)cc2)CC1`, the values for the IC50 (in test [1]; in test [2]; in the test with Plasmodium falciparum) were 2 nM, 173 nM and 90 nM, respectively.

With `CN1CCN(Cc2ccc(C(=O)NN(CC(C)(C)C)c3nc(C#N)ncc3Br)cc2)CC1`, the IC50 in test [1] worked out at 19 nM; in test [2], 158 nM; with Plasmodium falciparum, 409 nM.

Regarding `CCCN1CCN(Cc2ccc(CC(=O)NN(CC(C)C)c3nc(C#N)ncc3Cl)cc2)CC1`, the IC50 in test [1] was found to be 0.7 nM; in test [2] it was 6 nM; with Plasmodium falciparum it was 41 nM.

As to `CN1CCN(Cc2ccc(C(=O)NN(Cc3ccoc3)c3nc(C#N)ncc3Br)cc2)CC1`, the IC50 in test [1] was 2 nM; in test [2] it was 133 nM; with Plasmodium falciparum it was 333 nM.

Take `CN1CCN(Cc2ccc(C(=O)NN(c3nc(C#N)ncc3Br)C3CCOCC3)cc2)CC1`: the IC50 stood at 0.9 nM in test [1], 17 nM in test [2] and 59 nM in the test on Plasmodium falciparum.

Regarding `CCCN1CCN(c2ccc(C(=O)NN(CC(C)C)c3nc(C#N)ncc3Br)cc2)CC1`, the IC50 in test [1] is below 0.5 nM; in test [2], 32 nM; with Plasmodium falciparum it was 25 nM.

For the compound `CN1CCN(Cc2ccc(C(=O)NN(CC3CCCCC3)c3nc(C#N)ncc3Br)cc2)CC1`, the 50% inhibitory concentration (IC50) came to 2 nM in test [1], 16 nM in test [2] and 263 nM in the test on Plasmodium falciparum.

Consider `CC(C)CN(NC(=O)C(C)(C)c1ccc(CN2CCN(C)CC2)cc1)c1nc(C#N)ncc1Cl`, for which the IC50 in test [1] came to 5 nM; in test [2] it was 46 nM; in the test on Plasmodium falciparum, 253 nM.

In the case of `C[C@@H]1CCC[C@H]1N(NC(=O)c1ccc(CN2CCN(C)CC2)cc1)c1nc(C#N)ncc1Br`, the IC50 in test [1] came to 0.2 nM; in test [2], 3 nM; in the test on Plasmodium falciparum, 5 nM.

With `CC(C)CN(NC(=O)Cc1ccc(CN2CCN(C)CC2)cc1)c1nc(C#N)ncc1Cl`, the figures for the IC50 (in test [1]; in test [2]; in the test on Plasmodium falciparum) were 0.7 nM, 5 nM and 43 nM, respectively.

As to `CC(C)CN(NC(=O)c1ccc(CN2CCN(C)CC2)cc1)c1nc(C#N)ncc1Br`, the IC50 is 0.4 nM in test [1], 55 nM in test [2] and 15 nM in the test with Plasmodium falciparum.

Take `CC(=O)N1CCC(N(NC(=O)c2ccc(CN3CCN(C)CC3)cc2)c2nc(C#N)ncc2Br)CC1`: the IC50 in test [1] was below 0.5 nM; in test [2], 26 nM; with Plasmodium falciparum, 28 nM.

As to `CN1CCN(Cc2ccc(C(=O)NN(CC3CCC3)c3nc(C#N)ncc3Br)cc2)CC1`, the IC50 stood at 3 nM in test [1], 111 nM in test [2] and 438 nM in the test on Plasmodium falciparum.

For the compound `CC(C)CN(NC(=O)c1cncc(-c2ccccc2)c1)c1nc(C#N)ncc1Br`, the IC50 in test [1] was below 0.5 nM; in test [2], 4 nM.

For `CC(C)CN(NC(=O)c1ccccc1Oc1ccccc1)c1nc(C#N)ncc1Br`, the IC50 is 5 nM in test [1] and 66 nM in test [2].

As to `CC(C)CN(NC(=O)c1nc2ccccc2s1)c1nc(C#N)ncc1Cl`, the figures for the IC50 in test [1] and in test [2] were 2 nM and 112 nM, respectively.

Take `Cc1c(C(=O)NN(CC(C)C)c2nc(C#N)ncc2Br)n(C)c2ccccc12`: the results for the IC50 in test [1] and in test [2] were 4 nM and 311 nM, respectively.

As to `CC(C)CN(NC(=O)c1cc2ccccc2[nH]1)c1nc(C#N)ncc1Br`, the half-maximal inhibitory concentration (IC50) is 15 nM in test [1] and 641 nM in test [2].

Turning to `CC(C)CN(NC(=O)C(C)(C)c1ccc(Cl)cc1)c1nc(C#N)ncc1Br`, the IC50 came out at 4 nM in test [1] and 18 nM in test [2].

On to `CC(C)CN(NC(=O)OC(C)(C)C)c1nc(C#N)ncc1NCc1ccccc1`, for which the values for the IC50 in test [1] and in test [2] were 616 nM and 2070 nM, respectively.

As to `CC(C)CN(NC(=O)c1ccc(-c2ccccc2)cc1)c1nc(C#N)ncc1Br`, the IC50 turned out to be 28 nM in test [1] and 1460 nM in test [2].

As to `CC(C)CN(NC(=O)c1ccc2[nH]nnc2c1)c1nc(C#N)ncc1Br`, the half-maximal inhibitory concentration (IC50) in test [1] amounted to 0.2 nM; in test [2] it was 40 nM.

`Cc1cc(C)c(CC(=O)NN(CC(C)C)c2nc(C#N)ncc2Br)c(C)c1`: the IC50 in test [1] turned out to be 1 nM; in test [2], 21 nM.

With `CC(C)CN(NC(=O)c1ccc(-c2ccccc2)o1)c1nc(C#N)ncc1Br`, the IC50 in test [1] was found to be 1 nM; in test [2] it was 39 nM.

Consider `COc1ccc(C(C)(C)C(=O)NN(CC(C)C)c2nc(C#N)ncc2Br)cc1`, for which the IC50 was determined as 6 nM in test [1] and 34 nM in test [2].

Consider `CC(C)(C)OC(=O)NN(CCC1CCCCC1)c1nc(C#N)ncc1Br`, for which the IC50 came out at 257 nM in test [1] and 860 nM in test [2].

Consider `CC(C)CN(NC(=O)OC(C)(C)C)c1ncc(C#N)c(Cl)n1`, for which the IC50 worked out at 64 nM in test [1] and 990 nM in test [2].

With `Cc1nc(-c2ccc(C(F)(F)F)cc2)sc1C(=O)NN(CC(C)C)c1nc(C#N)ncc1Cl`, the IC50 in test [1] worked out at 12 nM; in test [2] it was 1540 nM.

Consider `CC(C)(C)OC(=O)NN(c1nc(C#N)ncc1Br)C1CCOCC1`, for which the results for the IC50 in test [1] and in test [2] were 2 nM and 28 nM, respectively.

For the compound `CC(C)CN(NC(=O)c1ccc2sccc2c1)c1nc(C#N)ncc1Br`, the figures for the IC50 in test [1] and in test [2] were 1 nM and 154 nM, respectively.

For `CC(C)CN(NC(=O)c1nccc2ccccc12)c1nc(C#N)ncc1Cl`, the IC50 in test [1] came out at 7 nM; in test [2], 197 nM.

Turning to `CC(C)CN(NC(=O)c1cccc2cc[nH]c12)c1nc(C#N)ncc1Br`, the values for the IC50 in test [1] and in test [2] were 3 nM and 342 nM, respectively.

For the compound `CC(C)CN(NC(=O)c1cccc2c1-c1ccccc1C2=O)c1nc(C#N)ncc1Br`, the half-inhibitory concentration (IC50) in test [1] was determined as 2 nM; in test [2] it was 67 nM.

Take `CC(C)CN(NC(=O)c1ccc(Oc2ccccc2)cc1)c1nc(C#N)ncc1Br`: the IC50 came to 8 nM in test [1] and 896 nM in test [2].

On to `CC(C)CN(NC(=O)Cc1c(Cl)cccc1Cl)c1nc(C#N)ncc1Br`, for which the 50% inhibitory concentration (IC50) was 1 nM in test [1] and 66 nM in test [2].

With `CC(C)(C)OC(=O)NN(c1nc(C#N)ncc1Br)C1CCCCC1`, the half-inhibitory concentration (IC50) in test [1] came to 1 nM; in test [2] it was 8 nM.

With `CC(C)CN(NC(=O)c1cccc(-c2ccncc2)c1)c1nc(C#N)ncc1Br`, the IC50 in test [1] is below 0.5 nM; in test [2] it was 15 nM.

Turning to `CC(C)CN(NC(=O)c1ccc(-c2ccc(Cl)cc2)o1)c1nc(C#N)ncc1Br`, the IC50 in test [1] came out at 20 nM; in test [2], 351 nM.

Turning to `CC(C)CN(NC(=O)c1ccc2nccnc2c1)c1nc(C#N)ncc1Br`, the half-inhibitory concentration (IC50) in test [1] was 66 nM; in test [2], 1440 nM.

With `COc1ccc(CC(=O)NN(CC(C)C)c2nc(C#N)ncc2Cl)cc1`, the results for the IC50 in test [1] and in test [2] were 1 nM and 5 nM, respectively.

In the case of `CC(C)CN(NC(=O)OC(C)(C)C)c1nc(C#N)ncc1Cl`, the IC50 in test [1] stood at 9 nM; in test [2] it was 144 nM.

With `CC(C)CN(NC(=O)c1ccc(-n2cccn2)cc1)c1nc(C#N)ncc1Cl`, the figures for the IC50 in test [1] and in test [2] were 8 nM and 148 nM, respectively.

In the case of `Cc1nc(-c2ccccc2)sc1C(=O)NN(CC(C)C)c1nc(C#N)ncc1Br`, the IC50 was determined as 406 nM in test [1] and 999 nM in test [2].

For the compound `CC(C)CN(NC(=O)OC(C)(C)C)c1nc(C#N)ncc1F`, the figures for the IC50 in test [1] and in test [2] were 24 nM and 583 nM, respectively.

As for `CC(C)(C)OC(=O)NN(c1nc(C#N)ncc1Br)C1CC=CC1`, the IC50 worked out at 2 nM in test [1] and 21 nM in test [2].

For `CC(C)CN(NC(=O)c1onc2ccccc12)c1nc(C#N)ncc1Br`, the IC50 was 604 nM in test [1] and above 10000 nM in test [2].

For the compound `CC(C)CN(NC(=O)c1ccnn1-c1ccccc1)c1nc(C#N)ncc1Cl`, the IC50 in test [1] is 7 nM; in test [2], 63 nM.

`CC(C)CN(NC(=O)c1ccc2ccccc2c1)c1nc(C#N)ncc1Br`: the IC50 came to 65 nM in test [1] and 645 nM in test [2].

As to `CC(C)CN(NC(=O)c1cc(-c2ccccc2)ncn1)c1nc(C#N)ncc1Cl`, the IC50 in test [1] amounted to 1 nM; in test [2], 30 nM.

As for `CC(C)(C)OC(=O)NN(c1nc(C#N)ncc1Br)C1CCN(C(=O)OC(C)(C)C)CC1`, the IC50 in test [1] was 26 nM; in test [2] it was 135 nM.

`CC(C)CN(NC(=O)c1ccc(-n2cncn2)cc1)c1nc(C#N)ncc1Br`: the values for the IC50 in test [1] and in test [2] were 3 nM and 52 nM, respectively.

For `CC(C)(C)OC(=O)NN(c1nc(C#N)ncc1Br)C1CCCC1(C)C` (stereo not drawn), the IC50 in test [1] was 34 nM; in test [2], 447 nM.

Regarding `CC(C)CN(NC(=O)C1(c2ccc(Cl)cc2)CCCCC1)c1nc(C#N)ncc1Br`, the IC50 in test [1] was determined as 40 nM; in test [2], 1650 nM.

`CC(C)CN(NC(=O)OC(C)(C)C)c1nc(C#N)ncc1C#Cc1ccc(C(F)(F)F)cc1`: the IC50 in test [1] was found to be 102 nM; in test [2], 5330 nM.

On to `CC(C)CN(NC(=O)c1ncoc1-c1ccccc1)c1nc(C#N)ncc1Br`, for which the IC50 in test [1] is 14 nM; in test [2], 94 nM.

For `CC(C)CN(NC(=O)C1(c2ccccc2)CCCC1)c1nc(C#N)ncc1Br`, the results for the half-inhibitory concentration (IC50) in test [1] and in test [2] were 11 nM and 137 nM, respectively.

For `CC(C)(C)OC(=O)NN(CC1CC=CCC1)c1nc(C#N)ncc1Br` (stereo not drawn), the IC50 in test [1] worked out at 2 nM; in test [2] it was 41 nM.
